Data as given in PubChem BioAssay AID463111 (Johns Hopkins Ion Channel Center, 2010).
The campaign covered roughly 310,000 compounds. About 2,800 (0.9%) were called active.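 Rule for the calls: active = B-score of the integrated calcium signal more than 4 SD below the library mean, with starting fluorescence not abnormally high; inactive = the rest.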 This excerpt belongs to a sample that is enriched for actives.

Assay: enhancers of RGS4 function in calcium signaling – cell-based, HEK293 M3R inducible RGS4, calcium flux, primary screen (AID 463111);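 for B-score: negative B-score means reduced calcium response which marks RGS4 activation or potentiation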
Details: HEK293 M3R/inducible RGS4, carbachol calcium flux Fluo4, at 10 µM; hits give low values
Procedure, shortened: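 Assay system: Inducible-RGS4 HEK293 cells carrying M3 receptor | Schedule: Compound preincubation 20 min at room temperature before agonist | Signal: Kinetic calcium fluorescence imaging with Fluo4-AM dye, 2 µM | Read-out basis: B score from integrated fluorescence ratio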

Compound	B-score
CCOc1ccc(NC(=O)COc2ccc(S(=O)(=O)N3CCCC3)cc2)cc1	inactive
CCCn1nnnc1NC(=O)COc1ccc(Cl)cc1C	inactive
CCc1c(C)sc(NC(=O)c2cccs2)c1C(N)=O	inactive
NC(=O)Nc1ccccc1C(=O)NCCc1ccccc1	inactive
O=C(Cc1ccccc1)NNC1CC(=O)N(c2ccc(Br)cc2)C1=O (stereo unspecified)	inactive
O=C(CCN1C(=O)C2C3CCC(C3)C2C1=O)Nc1ccc(Cl)cc1Cl (stereo unspecified)	inactive
COc1ccc(CNC(=O)C(c2ccc(O)cc2)N(Cc2ccco2)C(=O)c2snc(C(N)=O)c2N)cc1 (stereo unspecified)	inactive
O=C(CSc1ncccn1)N1CCCC1	inactive
O=C(NCCCN1CCOCC1)c1cc2c(s1)CCC2	inactive
CN(C)C(=O)c1nc2ccc(Cl)cn2c1CNCc1cccc(OC(F)(F)F)c1	inactive
O=C(Nc1ccc([N+](=O)[O-])cc1)C1CC12CCC2 (stereo unspecified)	inactive
COc1ccc(C(CC(=O)c2ccccc2)S(=O)(=O)c2ccccc2)cc1 (stereo unspecified)	inactive
CCCN1C2=C(C(=O)CCC2)C(c2ccc(O)c(Br)c2)C2=C1CCCC2=O	inactive
COc1cnc(SCc2ccc(Cl)c(Cl)c2)nc1Cl	-7.01 (active)
COC(=O)c1cccc(C(=O)N2CCC(CCC(=O)NCc3ccc(F)cc3)CC2)c1	inactive
Cc1cc(C)cc(C(=O)N2CCN=C2SCc2ccc([N+](=O)[O-])cc2)c1	-8.97 (active)
CCCn1c(SCC(=O)c2ccc3c(c2)OCCO3)nnc1C(C)C	inactive
C=CCOc1ccc(/C=C/C(=O)OCC(=O)NCC2CCCO2)cc1 (stereo unspecified)	inactive
CCCCCCCCCCOC(=O)Cn1c(COc2cccc(OC)c2)[n+](C)c2ccccc21	inactive
COc1ccc(C(=O)NC(=S)Nc2ccccc2N2CCN(S(C)(=O)=O)CC2)cc1OC	inactive
CSCCC(NS(=O)(=O)c1ccc(C)cc1)C(=O)NCCc1c[nH]c2ccccc12 (stereo unspecified)	inactive
CCc1c(C)sc(NC(=O)c2ccc(Br)o2)c1C(=O)OC	-10.4 (active)
N=c1c2c3c(sc2ncn1N)CCCCC3	inactive
CC(C)(C)NCCCOc1ccc(Cl)cc1C(C)(C)C	inactive
COc1ccccc1N1CCN(c2ncnc3sc(C)c(-c4ccccc4)c23)CC1	inactive
CCOc1ccc(CNC(=O)C2CCC(=O)N2C2CCCC2)cc1OC (stereo unspecified)	inactive

Compound	B-score
Cc1ccc(-n2[nH]c(C)c(/C=N/N3C(=O)c4cccc5cccc(c45)C3=O)c2=O)cc1	-9.28 (active)
O=C1c2ccccc2C(=O)N1c1cccc2ccccc12	inactive
Cc1ccc(N(Cc2ccccc2O)C(=O)c2ccccc2F)cc1	inactive
S=c1[nH]nc(-c2ccc(Cl)cc2)n1CC1CCCO1 (stereo unspecified)	-8.73 (active)
CN1CCN(C(=O)N2c3ccccc3CCc3ccccc32)CC1	-9.54 (active)
Cc1ccc(C(=O)NCCN2CCOCC2)cc1C	inactive
O=S(=O)(c1ccc(Br)cc1)N1CCC(c2nc3ccccc3[nH]2)CC1	inactive
Oc1oc(-c2ccccc2Br)nc1/C=N/c1ccccn1	inactive
Cc1cc([N+](=O)[O-])ccc1NC1CCCC1	inactive
Cc1ccc(-c2nn(-c3ccccc3)cc2/C=C2\SC(=S)N(CCCCCC(=O)O)C2=O)o1	-7.93 (active)
CN(C)CCOC(=O)C(c1ccccc1)C1(O)CCCC1 (stereo unspecified)	inactive
CC(=O)c1ccc(OCC(O)CN2CCN(S(=O)(=O)c3cccc(Br)c3)CC2)cc1 (stereo unspecified)	inactive
COc1ccc(CN2CCCC(C(=O)c3ccc(Cl)cc3)C2)cc1Cn1cncn1 (stereo unspecified)	-10.3 (active)
O=C(Cn1ncc(N2CCCC2)c(Br)c1=O)c1ccc(Cl)cc1	inactive
Cc1nn(CC(=O)Nc2ccc(C#N)cc2)c(C)c1[N+](=O)[O-]	inactive
CCOC(=O)c1c(NC(=O)Cn2nc(C(F)(F)F)cc2C)sc2c1CCC2	inactive
Cc1nnc(SCC(=O)NNC(=O)c2ccc(Cl)cc2)n1CC1CCCO1 (stereo unspecified)	inactive
COc1ccc(Cc2nnc(SCC(=O)Nc3ccc(C)c(Cl)c3)[nH]c2=O)cc1	inactive
Cc1nn(Cc2ccc(C(=O)N3N=C(C(F)F)CC3(O)C(F)F)cc2)c(C)c1[N+](=O)[O-] (stereo unspecified)	inactive
O=C(/C=C/c1ccc([N+](=O)[O-])o1)NNC(=O)c1ccc(F)cc1	inactive
COc1cccc2sc(N(CCCN(C)C)C(=O)C(c3ccccc3)c3ccccc3)nc12	inactive
Nc1nc(NC(=O)/C=C/c2ccc(F)cc2)nn1-c1ccccc1	inactive
CC1CN(/C=C/C(=O)C(F)(F)F)CC(C)O1 (stereo unspecified)	inactive
COc1ccc(NC(=O)c2sc3nc(C)nc(N4CCN(c5ccccn5)CC4)c3c2C)c(OC)c1	inactive
Cc1onc(-c2c(F)cccc2Cl)c1C(=O)N(C)CC(=O)Nc1cccc(F)c1	inactive
O=C(O)c1ccc(Cn2c(=S)[nH]c3cc(Cl)ccc3c2=O)cc1	inactive

Compound	B-score
CN(C)C(CNC(=O)c1ccc(S(=O)(=O)NCc2ccco2)cc1)c1ccccc1 (stereo unspecified)	inactive
CSc1ccc(NC(=O)/C=C/C(=O)O)cc1	inactive
COc1ccccc1NC(=O)N1CCCC1C(=O)NCc1cccs1 (stereo unspecified)	inactive
CCC(=O)c1ccc(N2CCN(C(=O)c3cc([N+](=O)[O-])ccc3F)CC2)c(F)c1	inactive
CCc1ccc(N2CC(O)=C(c3nc4ccccc4c(=O)[nH]3)C2=N)cc1	inactive
COc1cccc(OC)c1C(=O)OCC(=O)/C(C#N)=C(\C)N	inactive
Nc1nnc(SCC(=O)NC2CCCc3ccccc32)s1 (stereo unspecified)	inactive
CCC(CC)COC(=O)C1=C(C)NC(=O)NC1c1ccc([N+](=O)[O-])cc1 (stereo unspecified)	inactive
COc1ccc(C(=O)Nc2nc(-c3ccc(S(=O)(=O)N4CCOCC4)cc3)cs2)cc1	-7.75 (active)
CC1(C)Cc2c(sc3nc4n(c(=N)c23)CCCCC4)CO1	inactive
Cc1cc(C)cc(NS(=O)(=O)c2ccc(Oc3ncc(C(F)(F)F)cc3Cl)cc2)c1	-8.23 (active)
O=C(N/N=C/c1ccsc1)c1cc(O)cc(O)c1	inactive
O=C(Nc1ccccc1C(=O)Nc1ccncc1)c1ccc([N+](=O)[O-])cc1	inactive
CC(C)C(c1nnnn1C1CCCCC1)N1CCN(C(=O)c2ccco2)CC1 (stereo unspecified)	inactive
COc1ccc(CCNC(=O)CC2SC(=Nc3cc(C)cc(C)c3)NC2=O)cc1OC (stereo unspecified)	inactive
COc1ccc2[nH]cc(/C=C(/C#N)S(=O)(=O)c3ccccc3)c2c1	inactive
Cn1nccc1NC(=O)CC(CC(=O)O)c1ccccc1 (stereo unspecified)	inactive
COc1ccc(C(=O)NC2CCCc3c2cnn3-c2cccc(C)c2C)c(OC)n1 (stereo unspecified)	-10.2 (active)
COc1ccc(CC2(CO)CCN(Cc3cnn(C)c3)CC2)cc1	inactive
O=C(Cc1ccc(F)cc1)N1CCN=C1SCc1cccc([N+](=O)[O-])c1	inactive
CCCCOc1ccc(C(=O)NN2CCN(C)CC2)cc1	inactive
CC(CC(=O)N1CCN(S(=O)(=O)c2ccccc2)CC1)n1cncn1 (stereo unspecified)	inactive
Cc1ccc(C)c(N2CCN(C(=O)CCCCCn3c(=S)[nH]c4ccc(N5CCOCC5)cc4c3=O)CC2)c1	-10.9 (active)
CC(=O)NCC(=O)N1CCC(n2nccc2NC(=O)CCCc2ccccc2)CC1	inactive
CCCOc1ccc(Cn2ccnc2)cc1[N+](=O)[O-]	inactive
O=C(NCc1ccco1)/C(=C/c1cccc([N+](=O)[O-])c1)NC(=O)c1ccco1	inactive

Compound	B-score
CCOC(=O)CCCNC(=O)COC(=O)c1cc(Br)c(Br)s1	inactive
CC(C)Cn1c(CCC(=O)O)ccc1-c1cccs1	-7.21 (active)
Cn1c(=O)c2c(SCC(=O)NCC3CCCO3)nc(CC(C)(C)C)nc2n(C)c1=O (stereo unspecified)	inactive
N[C@@H](Cc1ccccc1)C(=O)N1CCOCC1	inactive
CCN1C(=O)/C(=C2/Sc3ccccc3N2CCCS(=O)(=O)O)SC1=S	inactive
CCOc1ccc2[nH]c(=O)c(CN(Cc3nnnn3CCc3ccccc3)CC3CCCO3)cc2c1 (stereo unspecified)	inactive
CCN1C(=O)[C@H]2[C@@H](c3ccc(C)cc3)N3C(=O)N(c4cccc(Br)c4)C(=O)[C@@]3(CC)[C@H]2C1=O	inactive
O=C(Nc1ccc2c(c1)OCO2)C1CC(c2c(F)cccc2Cl)=NO1 (stereo unspecified)	inactive
CCOc1ccc(C(CC(=O)O)NC(=O)COc2ccccc2)cc1 (stereo unspecified)	-7.76 (active)
COC(=O)c1cc2occc2n1Cc1nc(-c2ccccc2C)oc1C	-7.3 (active)
COc1ccc(-c2cc(C(=O)N(C)Cc3ccccc3)c3ccccc3n2)cc1	-8.16 (active)
COn1c(-c2ccc(Cl)cc2Cl)nc2ncccc21	inactive
CC1=CCC2C(=O)N(c3cccc(C(=O)NC(C)c4ccccc4)c3)C(=O)C2C1 (stereo unspecified)	inactive
O=C(c1cccs1)C1C(c2ccc(Br)cc2)NC(=S)NC1(O)C(F)(F)F (stereo unspecified)	-11.1 (active)
CCCCCOc1ccc(CSC2=NCCN2)cc1[N+](=O)[O-]	inactive
COc1cc(C2OC(c3cc(OC)c(OC)c(OC)c3)C(C)C2C)cc(OC)c1OC (stereo unspecified)	inactive
COc1cc(/C=C2/SC(=S)N(Cc3ccccc3)C2=O)cc(OC)c1O	inactive
O=C1c2ccccc2C(=O)c2c1cccc2N1CCN(C/C=C/c2ccccc2)CC1	inactive
O=C(Cn1c(N2CCN(C/C=C/c3ccccc3)CC2)nc2ccccc21)c1ccccc1	-8 (active)
CCOc1ccc(C(CC(=O)O)NC(=O)Cc2ccccc2)cc1OC (stereo unspecified)	inactive
CNC(=O)COC(=O)c1cc(-c2ccc(OC)cc2)nc2ccccc12	inactive
CN(C)CCOCCOc1ccc(Cl)c2ccccc12	inactive
CSc1ccc(/C=C2\NC(=O)NC2=O)cc1	inactive
